# Experimental data pooled from the literature.
# Target: RAC-beta serine/threonine-protein kinase (AKT2, Homo sapiens, UniProt P31751)
SMILES,test,setting,quantity,result
Cc1cc(NC(=O)c2cccc3cc(-c4cccc5[nH]nc(N)c45)ccc23)ccc1F,"enzyme activity, inhibitor",0.1 µM,activity vs control,123%
CCN(CC)c1ccc(C2=NNC(=O)CC2C)cc1[N+](=O)[O-] (stereo not drawn),"enzyme activity, inhibitor",10 µM,remaining activity,101%
CC(C)(C)c1nc2c(s1)c1nc(N)ncc1c1ccc(NS(=O)(=O)c3c(F)cccc3F)c(F)c12,"enzyme activity, inhibitor, radiometric",1 µM,remaining activity,114%
c1ccc(N2CCN(Cc3nc4ccccc4[nH]3)CC2)nc1,"binding, competition with immobilised ligand",1 µM,remaining binding,100%
Oc1cccc(-c2nc(N3CCOCC3)c3oc4ncccc4c3n2)c1,cell-free assay,0.5 µM,remaining signal,99.1%
COc1cc2ncnc(Nc3ccc(Oc4ccccc4)c(C)c3C)c2cc1OC,"enzyme activity, inhibitor",1 µM,inhibition,1%
Cc1nccc(COC(=O)N2C[C@@H]3[C@@H](CNC(=O)c4ccc5[nH]nnc5c4)[C@@H]3C2)n1,"cell-free assay, competition with immobilised ligand",1 µM,remaining binding,98%
CCCS(=O)(=O)Nc1ccc(F)c(C(=O)c2c[nH]c3ncc(-c4ccc(Cl)cc4)cc23)c1F,"enzyme activity, inhibitor",1 µM,inhibition,< 10%
Cc1ccc(-n2nc(C(C)(C)C)cc2NC(=O)Nc2ccc(OCCN3CCOCC3)c3ccccc23)cc1,"enzyme activity, inhibitor",10 µM,inhibition,-15%
C[C@@]1(Cc2ccc(C#N)cc2)C(=O)N(c2cc(Cl)cc(Cl)c2)c2ncc(C(=O)NC3(c4nc(C5CCC5)no4)CC3)n21,"cell-free assay, competition with immobilised ligand",1 µM,remaining binding,100%
O=C1Nc2ccc(Cl)cc2C1=Cc1cc(Cl)c(O)c(Cl)c1,cell-free assay,0.5 µM,remaining signal,93.9%
COc1cc(F)ccc1-c1ncnc(Nc2cccc(C[S@](C)(=N)=O)c2)n1,"enzyme activity, inhibitor",10 µM,activity vs control,112%
CSc1cccnc1N1CCN(Cc2nc3ccccc3[nH]2)CC1,"cell-free assay, competition with immobilised ligand",1 µM,remaining binding,98%
Cc1sc(C(=O)NC2COC2)cc1-n1cc(NC(=O)Nc2c(F)cccc2Cl)cn1,"enzyme activity, inhibitor",10 µM,remaining activity,88.9%
Cc1ccc(NC(=O)c2ccc(C)c(C(F)(F)F)c2)cc1C#Cc1nn(C2CCC(O)CC2)c2ncnc(N)c12 (stereo not drawn),cell-free assay,10 µM,remaining signal,127%
O=C(NS(=O)(=O)c1ccc(NCC2CCOCC2)c([N+](=O)[O-])c1)c1ccc(N2CCN(Cc3ccc(C(F)(F)F)cc3-c3ccc(Cl)cc3)CC2)cc1Oc1cnc2[nH]ccc2c1,"cell-free assay, competition with immobilised ligand",1 µM,remaining binding,100%
Oc1cccc(-c2nc(N3CCOCC3)c3oc4ncccc4c3n2)c1,"enzyme activity, inhibitor",10 µM,remaining activity,114%
COc1ccc2c(c1)O[C@H](c1ccc(OC)c(OC)c1)C[C@@H]2NC(=O)C1(c2ccc3c(c2)OC(F)(F)O3)CC1,"cell-free assay, competition with immobilised ligand",1 µM,remaining binding,96%
O=C1NC(=O)c2cc(Nc3ccc(F)cc3)c(Nc3ccc(F)cc3)cc21,cell-free assay,0.5 µM,remaining signal,95.1%
CC(C)(O)[C@H]1CC[C@H](Nc2ccc3ncc(-c4cccc(C(F)(F)F)c4)n3n2)CC1,"enzyme activity, inhibitor",1 µM,remaining activity,102%
CC(C)(C)C(=O)c1sc(NC2CCCCC2)nc1N,"enzyme activity, inhibitor",10 µM,remaining activity,83%
O=C(N[C@H]1CCCCC/C=C\C2C[C@@]2(C(=O)O)NC(=O)[C@@H]2C[C@@H](Oc3ccncc3)CN2C1=O)OC1CCCC1 (stereo partly drawn),"binding, competition with immobilised ligand",1 µM,remaining binding,85%
Cc1ccc(C(=O)NCc2ccsc2)cc1C#Cc1cn(C(C)C)c2ncnc(N)c12,"enzyme activity, inhibitor",1 µM,activity vs control,99%
CNC(=O)c1cc(Oc2ccc(NC(=O)Nc3ccc(Cl)c(C(F)(F)F)c3)cc2)ccn1,cell-free assay,0.5 µM,remaining signal,103%
CCCOc1ccc(OC)c(F)c1C(=O)c1ccc(C(=O)N[C@@H]2CNC[C@H]2NC(=O)c2ccc3[nH]ncc3c2)cc1,"enzyme activity, inhibitor",10 µM,remaining activity,49%
CN1CC(Oc2cnc(C#N)cc2-c2ccn3nc(NC(=O)C4CC4)cc3c2)C1,"enzyme activity, inhibitor",1 µM,inhibition,-3%
O=S(=O)(NC1CCC(c2cc(F)ccc2F)(S(=O)(=O)c2ccc(Cl)cc2)CC1)C(F)(F)F (stereo not drawn),"cell-free assay, competition with immobilised ligand",1 µM,remaining binding,99%
COc1cc(Nc2cnc(C#N)c(O[C@H](C)CN(C)C)n2)ncc1-c1cnn(C)c1,"enzyme activity, inhibitor, radiometric",1 µM,remaining activity,81%
Nc1nc(Nc2ccccc2)sc1C(=O)c1c(F)cccc1F,"enzyme activity, inhibitor",10 µM,remaining activity,85%
FC(F)c1nc2ccccc2n1-c1nc(N2CCOCC2)nc(N2CCOCC2)n1,"enzyme activity, inhibitor",10 µM,remaining activity,84%
